The source made the active and inactive calls. The rule behind the calls is not given here.
Columns and labels:
Cricetinae gen. sp. [1] = experiment: Compound is evaluated for its intrinsic ability to control epithelial cell differentiation by retinoids in hamster tracheal organ culture; format: functional, Trachea
How it was run: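 Hamster trachea organ cultures (procedure from earlier reports). Retinoids tested at 10^-8, 10^-9 and 10^-10 M. Potency given as ED50.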

Cricetinae gen. sp. [2] = experiment: Compound is evaluated for its intrinsic ability to control epithelial cell differentiation by retinoids in hamster tracheal organ culture at 10e-9 M; IA = inactive(3/4) 3 were inactive out of 4; format: functional, organism-based; settings: Trachea
Cricetinae gen. sp. [3] = experiment: Compound is evaluated for its intrinsic ability to control epithelial cell differentiation by retinoids in hamster tracheal organ culture at 10e -8M; IA = inactive( 6 cultures were inactive out of 7); format: functional, organism-based; settings: Trachea
Cricetinae gen. sp. [4] = experiment: Compound is evaluated for its intrinsic ability to control epithelial cell differentiation by retinoids in hamster tracheal organ culture at 10e-8 M; IA = inactive(9/12) 9 were inactive out of 12; format: functional, organism-based; settings: Trachea
Cricetinae gen. sp. [5] = experiment: Compound is evaluated for its intrinsic ability to control epithelial cell differentiation by retinoids in hamster tracheal organ culture at 10e-9 M; IA = inactive(12/16) 12 were inactive out of 16; format: functional, organism-based; settings: Trachea
Cricetinae gen. sp. [6] = experiment: Compound is evaluated for its intrinsic ability to control epithelial cell differentiation by retinoids in hamster tracheal organ culture at 10e-9 M; IA = inactive(14/16) 14 were inactive out of 16; format: functional, organism-based; settings: Trachea
Cricetinae gen. sp. [7] = experiment: Compound is evaluated for its intrinsic ability to control epithelial cell differentiation by retinoids in hamster tracheal organ culture at 10e -8M; IA = inactive(16/17) 16 cultures were inactive out of 17; format: functional, organism-based; settings: Trachea
Cricetinae gen. sp. [8] = experiment: Compound is evaluated for its intrinsic ability to control epithelial cell differentiation by retinoids in hamster tracheal organ culture at 10e -10M; IA = inactive(9/12) 9 were inactive out of 12; format: functional, organism-based; settings: Trachea
Cricetinae gen. sp. [9] = experiment: Compound is evaluated for its intrinsic ability to control epithelial cell differentiation by retinoids in hamster tracheal organ culture at 10e -9M; IA =inactive(8/15) 8 were inactive out of 15; format: functional, organism-based; settings: Trachea
Cricetinae gen. sp. [10] = experiment: Compound is evaluated for its intrinsic ability to control epithelial cell differentiation by retinoids in hamster tracheal organ culture at 10e-8 M; act = active(4 cultures were active out of 5); format: functional, organism-based; settings: Trachea
Cricetinae gen. sp. [11] = experiment: Compound is evaluated for its intrinsic ability to control epithelial cell differentiation by retinoids in hamster tracheal organ culture at 10e -9M; IA = inactive(7 cultures were inactive out of 7); format: functional, organism-based; settings: Trachea

Molecule | TOC ED50 (Cricetinae gen. sp. [1]) [pM] | other results
CCC1CC(=O)C(=C/C=C(C)/C=C/C=C(C)/C=C/C2=C(C)CCCC2(C)C)C(=O)C1 (configuration not stated) | 360 | 
CC1=C(/C=C/C(C)=C/C=C/C(C)=C/C=C2C(=O)CC(C(C)C)CC2=O)C(C)(C)CCC1 (configuration not stated) | 210 | 
CC1=C(/C=C/C(C)=C/C=C/C(C)=C/C=C2C(=O)CCCCCCC2=O)C(C)(C)CCC1 | 240 | 
CC(=O)C(=C/C=C(C)/C=C/C=C(C)/C=C/C1=C(C)CCCC1(C)C)C(C)=O | 1800 | 
CC1=C(/C=C/C(C)=C/C=C/C(C)=C/C=C2C(=O)C=CC2=O)C(C)(C)CCC1 |  | TOC ED50 (Cricetinae gen. sp. [2]): inactive
CC1=C(/C=C/C(C)=C/C=C/C(C)=C/C=C2C(=O)CC(c3ccc(C(F)(F)F)cc3)CC2=O)C(C)(C)CCC1 (configuration not stated) | 100 | 
CC1=C(/C=C/C(C)=C/C=C/C(C)=C/C=C2C(=O)CC(C)(C)CC2=O)C(C)(C)CCC1 | 240 | 
CC1=C(/C=C/C(C)=C/C=C/C(C)=C/C=C2C(=O)CCCC2=O)C(C)(C)CCC1 | 110 | 
CCCC(=O)C(=C/C=C(C)/C=C/C=C(C)/C=C/C1=C(C)CCCC1(C)C)C(=O)CCC |  | TOC ED50 (Cricetinae gen. sp. [3]): inactive
CC1=C(/C=C/C(C)=C/C=C/C(C)=C/C=C2C(=O)c3ccccc3C2=O)C(C)(C)CCC1 |  | TOC ED50 (Cricetinae gen. sp. [4]): inactive
CC1=C(/C=C/C(C)=C/C=C/C(C)=C/C=C2C(=O)CCCCCC2=O)C(C)(C)CCC1 | 220 | 
CC1=C(/C=C/C(C)=C/C=C/C(C)=C/C=C2C(=O)CCCCCCCCCCCC2=O)C(C)(C)CCC1 |  | TOC ED50 (Cricetinae gen. sp. [5]): inactive
2-[3,7-Dimethyl-9-(2,6,6-trimethyl-cyclohex-1-enyl)-nona-2,4,6,8-tetraenylidene]-[3]ferrocenophane-1,3-dione |  | TOC ED50 (Cricetinae gen. sp. [6]): inactive
CC1=C(/C=C/C(C)=C/C=C/C(C)=C/C=C2C(=O)CCCCC2=O)C(C)(C)CCC1 | 380 | 
CC1=C(/C=C/C(C)=C/C=C/C(C)=C/C=C2C(=O)CCC2=O)C(C)(C)CCC1 |  | TOC ED50 (Cricetinae gen. sp. [7]): inactive
CC1=C(/C=C/C(C)=C/C=C/C(C)=C/C=C2C(=O)CC(C)CC2=O)C(C)(C)CCC1 (configuration not stated) | 800 | 
CC1=C(/C=C/C(C)=C/C=C/C(C)=C/C=C2C(=O)C(C(C)(C)C)CC(C(C)(C)C)C2=O)C(C)(C)CCC1 (configuration not stated) |  | TOC ED50 (Cricetinae gen. sp. [8]): inactive; TOC ED50 (Cricetinae gen. sp. [9]): inactive
CC1=C(/C=C/C(C)=C/C=C/C(C)=C/C=C2C(=O)CC(c3ccccc3)CC2=O)C(C)(C)CCC1 (configuration not stated) | 100 | 
COc1ccc(C2CC(=O)C(=C/C=C(C)/C=C/C=C(C)/C=C/C3=C(C)CCCC3(C)C)C(=O)C2)cc1 (configuration not stated) | 180 | 
CCC(=O)C(=C/C=C(C)/C=C/C=C(C)/C=C/C1=C(C)CCCC1(C)C)C(=O)CC |  | TOC ED50 (Cricetinae gen. sp. [10]): Active; TOC ED50 (Cricetinae gen. sp. [11]): inactive
